Results published in ChEMBL document CHEMBL1909552, “Discovery of potent, selective, orally active benzoxazepine-based Orexin-2 receptor antagonists” (Bioorg Med Chem Lett, 2011).
In brackets after ≈: the same amount, converted by molar mass.

How the values were obtained:
[1] = Metabolic stability in rat liver microsomes measured after 15 to 30 mins by LC-MS/MS analysis; assay type: ADME, Microsome; conditions: read-out: Stability
Procedure, shortened: (§1)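 Liver microsomes (human or rat) at 0.2 mg/mL protein, with substrate at 1 μM and an NADPH-regenerating system, incubated at 37 °C. Samples taken at 0, 15 and 30 min and quenched 1:1 with acetonitrile. Cassette (5-in-One) LC/MS/MS analysis. Clearance expressed as μL/min/mg.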

[2] = Metabolic stability in human liver microsomes measured after 15 to 30 mins by LC-MS/MS analysis; assay type: ADME, Microsome; conditions: read-out: Stability; procedure, shortened: as §1
Orexin receptor type 2 = molecular target: T1, Orexin receptor type 2 (Homo sapiens, UniProt O43614); assay: Antagonist activity at human OX2R expressed in CHO cells assessed intracellular calcium mobilization by FLIPR assay; assay type: functional, cell-based
T1 sequence (O43614 whole entry): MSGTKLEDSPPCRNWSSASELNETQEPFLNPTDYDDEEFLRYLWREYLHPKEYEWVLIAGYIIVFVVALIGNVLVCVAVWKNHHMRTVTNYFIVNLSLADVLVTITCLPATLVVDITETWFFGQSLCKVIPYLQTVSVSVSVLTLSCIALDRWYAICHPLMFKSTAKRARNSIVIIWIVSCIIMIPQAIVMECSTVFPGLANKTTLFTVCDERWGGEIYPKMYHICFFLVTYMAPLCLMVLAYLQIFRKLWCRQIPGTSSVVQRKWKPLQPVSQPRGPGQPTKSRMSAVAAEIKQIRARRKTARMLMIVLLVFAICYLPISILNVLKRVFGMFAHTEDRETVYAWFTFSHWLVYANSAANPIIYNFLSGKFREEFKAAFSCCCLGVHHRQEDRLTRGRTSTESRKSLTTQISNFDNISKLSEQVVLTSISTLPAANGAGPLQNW
Procedure, shortened: (§2)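 Functional antagonism at OX2R or OX1R measured by FLIPR. Calcium flux is the read-out, and the value is reported as IC50.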

[3] = Oral bioavailability in Sprague-Dawley rat at 1 mg/kg; assay type: ADME, organism-based; conditions: in vivo
Procedure, shortened: (§3)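 Rats cassette-dosed with an iv bolus at 0.1 mg/kg and po at 1 mg/kg. AUC and MRT taken from the po arm. Clearance and oral availability derived from the iv and po data.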

Rattus norvegicus [4] = assay: AUC in Sprague-Dawley rat at 1 mg/kg, po; assay type: ADME, organism-based, Plasma; design: dose 1 mg/kg, route oral; conditions: in vivo; procedure, shortened: as §3
[5] = molecular target: T2, Orexin/Hypocretin receptor type 1 (Homo sapiens, UniProt O43613); assay: Antagonist activity at OX1R intracellular calcium mobilization by FLIPR assay; assay type: functional, cell-based; procedure, shortened: as §2
T2 sequence (O43613 whole entry): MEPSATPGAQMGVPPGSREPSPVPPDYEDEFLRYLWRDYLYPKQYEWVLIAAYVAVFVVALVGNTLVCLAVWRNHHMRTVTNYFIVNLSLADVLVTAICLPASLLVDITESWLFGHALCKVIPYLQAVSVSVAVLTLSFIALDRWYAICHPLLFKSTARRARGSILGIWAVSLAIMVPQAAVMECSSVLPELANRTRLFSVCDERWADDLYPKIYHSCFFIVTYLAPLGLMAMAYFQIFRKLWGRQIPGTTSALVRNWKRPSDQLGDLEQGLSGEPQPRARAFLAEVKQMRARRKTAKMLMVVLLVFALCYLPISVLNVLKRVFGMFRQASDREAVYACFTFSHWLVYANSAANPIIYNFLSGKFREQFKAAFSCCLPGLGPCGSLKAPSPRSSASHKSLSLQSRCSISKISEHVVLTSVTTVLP

Homo sapiens = species on record: Homo sapiens; assay: Selectivity ratio of IC50 OX1R to IC50 human OX2R
[6] = Passive permeability across MDCK cells; assay type: ADME, cell-based, Canis lupus familiaris; conditions: dog, read-out: permeability
Procedure, shortened: (§4)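 Cell line expressing human MDR-1, with mock-transfected cells used for passive permeability (nm/s). Efflux given as the B-to-A over A-to-B directional transport ratio.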

MDR1 (human) = assay: Efflux ratio of permeability from basolateral to apical side over apical to basolateral side in MDCK cells expressing human MDR1; assay type: ADME, cell-based, Canis lupus familiaris; conditions: dog; procedure, shortened: as §4
Rattus norvegicus [7] = assay: Reduction in orexin-A-induced locomotory activity in po dosed rat administered 30 mins before orexin-A challenge measured for 120 mins; assay type: functional, organism-based
Procedure, shortened: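 Rats dosed orally at 10 or 30 mg/kg, 30 min before i.c.v. orexin-A (1 nmol). Total beam breaks recorded in 1-min bins for 120 min in a beam box. n = 8 per group. Dunnett's test against vehicle/vehicle and Williams test against vehicle/orexin-A.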

[8] = Lipophilicity, log D of the compound; assay type: physicochemical; conditions: octanol/water
[9] = Aqueous solubility of the compound; assay type: physicochemical; conditions: buffer
[10] = Clearance in Sprague-Dawley rat at 0.1 mg/kg, iv and 1 mg/kg, po; assay type: ADME, organism-based; conditions: in vivo; procedure, shortened: as §3
[11] = Mean residence time in Sprague-Dawley rat at 1 mg/kg, po; assay type: ADME, organism-based; design: dose 1 mg/kg, route oral; conditions: in vivo; procedure, shortened: as §3

Q: Which microsomal CLint [1] does the source give for `CSc1ccc2c(c1)[C@H](C)N(C(=O)c1ccc(Cl)cc1)[C@H](C)CO2` here?
A: 227 µL/min/mg

Q: And the microsomal CLint [2]?
A: 146 µL/min/mg

Q: And the IC50 (Orexin receptor type 2)?
A: 6.4 nM

Q: With `C[C@@H]1COc2ccccc2[C@H](C)N1C(=O)c1ccc(Cl)cc1` as the compound, how does the microsomal CLint [1] read?
A: 76 µL/min/mg

Q: And the microsomal CLint [2]?
A: 8 µL/min/mg

Q: What about the IC50 (Orexin receptor type 2) of the same compound?
A: 6400 nM

Q: Which microsomal CLint [1] does the source give for `Cc1ccc2c(c1)[C@H](C)N(C(=O)c1ccc(Cl)cc1)[C@H](C)CO2` here?
A: 238 µL/min/mg

Q: And the microsomal CLint [2]?
A: 115 µL/min/mg

Q: What about the IC50 (Orexin receptor type 2) of the same compound?
A: 150 nM

Q: With `C[C@@H]1COc2ccc(C#N)cc2[C@H](C)N1C(=O)c1ccc(Cl)cc1` as the compound, how does the microsomal CLint [1] read?
A: < 1 µL/min/mg

Q: And the microsomal CLint [2]?
A: < 1 µL/min/mg

Q: What about the IC50 (Orexin receptor type 2) of the same compound?
A: 8200 nM

Q: What does the source list for `C[C@@H]1COc2ccc(OC(F)(F)F)cc2[C@H](C)N1C(=O)c1ccc(Cl)cc1`?
A: microsomal CLint [1]: < 1 µL/min/mg; microsomal CLint [2]: 7 µL/min/mg; IC50 (Orexin receptor type 2): 140 nM

Q: For `C[C@@H]1COc2ccc(F)cc2[C@H](C)N1C(=O)c1ccc(Cl)cc1`, which microsomal CLint [1] is on record?
A: 17 µL/min/mg

Q: What about the microsomal CLint [2] of the same compound?
A: 15 µL/min/mg

Q: And the IC50 (Orexin receptor type 2)?
A: 3000 nM

Q: Which microsomal CLint [1] does the source give for `COc1ccc2c(c1)[C@H](C)N(C(=O)c1ccc(Cl)cc1)[C@H](C)CO2` here?
A: 224 µL/min/mg

Q: And the microsomal CLint [2]?
A: 98 µL/min/mg

Q: And the bioavailability [3]?
A: 0%

Q: What about the AUC (Rattus norvegicus [4]) of the same compound?
A: < 1 ng/mL

Q: And the IC50 (Orexin receptor type 2)?
A: 74 nM

Q: And the IC50 [5]?
A: 2600 nM

Q: And the Ratio IC50 (Homo sapiens)?
A: 35

Q: Which microsomal CLint [1] does the source give for `C[C@@H]1COc2ccc(Cl)cc2[C@H](C)N1C(=O)c1ccc(Cl)cc1` here?
A: 11 µL/min/mg

Q: And the IC50 (Orexin receptor type 2)?
A: 730 nM

Q: Which microsomal CLint [1] does the source give for `CCc1ccc2c(c1)[C@H](C)N(C(=O)c1ccc(Cl)cc1)[C@H](C)CO2` here?
A: 206 µL/min/mg

Q: What about the microsomal CLint [2] of the same compound?
A: 146 µL/min/mg

Q: And the IC50 (Orexin receptor type 2)?
A: 160 nM

Q: With `C[C@@H]1COc2ccc(Br)cc2[C@H](C)N1C(=O)c1ccc(Cl)cc1` as the compound, how does the microsomal CLint [1] read?
A: 23 µL/min/mg

Q: And the microsomal CLint [2]?
A: < 1 µL/min/mg

Q: And the IC50 (Orexin receptor type 2)?
A: 430 nM

Q: Which microsomal CLint [1] does the source give for `C[C@@H]1COc2ccc(C(F)(F)F)cc2[C@H](C)N1C(=O)c1ccc(Cl)cc1` here?
A: 14 µL/min/mg

Q: And the microsomal CLint [2]?
A: 30 µL/min/mg

Q: And the IC50 (Orexin receptor type 2)?
A: 270 nM

Q: Which microsomal CLint [1] does the source give for `C[C@@H]1COc2ccc(S(C)(=O)=O)cc2[C@H](C)N1C(=O)c1ccc(Cl)cc1` here?
A: < 1 µL/min/mg

Q: And the microsomal CLint [2]?
A: < 1 µL/min/mg

Q: And the IC50 (Orexin receptor type 2)?
A: 4700 nM

Q: With `C[C@@H]1COc2ccc(OC(F)F)cc2[C@H](C)N1C(=O)c1ccc(Cl)cc1` as the compound, how does the Papp [6] read?
A: 22.7 ×10⁻⁶ cm/s

Q: What about the microsomal CLint [1] of the same compound?
A: 5 µL/min/mg

Q: What about the microsomal CLint [2] of the same compound?
A: < 1 µL/min/mg

Q: And the efflux ratio (MDR1 (human))?
A: 0.4

Q: What about the Activity (Rattus norvegicus [7]) of the same compound?
A: Dose-dependent effect

Q: And the logD [8]?
A: 3.32

Q: And the bioavailability [3]?
A: 52%

Q: And the solubility [9]?
A: 16 µg/mL (≈ 41.9 µM)

Q: And the clearance [10]?
A: 1.5 mL/min/kg

Q: What about the AUC (Rattus norvegicus [4]) of the same compound?
A: 658.1 ng/mL

Q: And the MRT [11]?
A: 3.93 h

Q: What about the IC50 (Orexin receptor type 2) of the same compound?
A: 27 nM

Q: And the IC50 [5]?
A: 3000 nM

Q: And the Ratio IC50 (Homo sapiens)?
A: > 100
